Experiment: Toxicity liver stage against HepG2, at 10uM
Assay type: cell-based
Design: test concentration 10 uM, cell line HepG2-A16-CD81EGFP
Conditions: human, HepG2-A16-CD81EGFP cells; read-out: INHIBITION
Summary of the method: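 Uninfected HepG2-A16-CD81EGFP cells, 3 × 10^3 per well, 1536-well, plated on prespotted compound at 10 μM final, parasite-free screening media added to match infected plates; puromycin 10 μM positive, DMSO 0.5% negative; run in parallel with 48 h PbLuc assay at 37 °C, 5% CO2; viability by CellTiter-Glo luminescence, normalized to controls.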

Compound	cytotoxicity at 10 µM
CO[C@H]1CO[C@@]2(CCCN(C(=O)N3CCCC3)C2)C1	-108%
Cc1c(COC(C)C)cccc1NC(=O)N1CCCC(CO)C1 (configuration not stated)	-5.44%
CSCc1noc(CNC2CCCC(C)(C)C2)n1 (configuration not stated)	-0.268%
CC(C)c1nccn1CCCNC(=O)c1ccc(-c2cnn(C)c2)nc1	-9.36%
O=C(C1CCOCC1)N1CCOC(CC2CCCCC2)C1 (configuration not stated)	-5.56%
Cc1nn(CC(=O)N2CCC3(CN(C)C(=O)O3)C2)c(=O)c2ccccc12 (configuration not stated)	9.74%
CN1CCCC(Cc2cncc(C(=O)NCC3CC3)c2)C1 (configuration not stated)	-3.99%
CC(OCC1CC1)C(=O)Nc1ccn(Cc2ccccc2)n1 (configuration not stated)	11.9%
CCn1nc(C)c2nc(C)nc(N(C)Cc3ccco3)c21	4.23%
Cc1cc(C2CCCN2CC(=O)N(CCC#N)c2ccccc2F)on1 (configuration not stated)	-1.5%
CNC(=O)C1(CCCc2cnccn2)CCN1CCc1ccccc1 (configuration not stated)	-1.23%
CN(C(=O)c1cc(Cl)c[nH]1)C1CCN(c2ccccn2)CC1	-1.49%
Cc1nc(N2CCN(C)CC2)ncc1C(=O)N1CCCCCC1	-3.48%
FC1(F)CCN(c2ccccc2)CC12CCN(c1ncccn1)C2 (configuration not stated)	3.71%
Cc1csc2cc(C(=O)NC3CC3)cnc12	-0.697%
O=C(NCc1ccccc1CN1CCOCC1)Nc1nncs1	14.3%
O=C(c1cc2c([nH]c1=O)CCC2)N1CCCC1c1ccc(F)cc1 (configuration not stated)	-6.14%
COc1c(C)cnc(CN(C)C(=O)c2ccc(C3CCCO3)s2)c1C (configuration not stated)	9.5%
O=C1[C@H]2CN(c3ncccn3)C[C@H]2CN1CCN1CCCC1	2.2%

Compound	cytotoxicity at 10 µM
Cc1nc(C)c(C(=O)N2CCc3nnc(C4CCCCN4C)n3CC2)o1 (configuration not stated)	1.9%
CCc1nccn1C1CCCN(C(=O)c2cnc3ccccc3n2)C1 (configuration not stated)	-4.61%
NC(=O)N1CCC2(CC1)CN(c1ccsc1)C(=O)CO2	10.7%
Fc1cc(F)cc(CN2CCC(c3cc4ncccc4cn3)CC2)c1	-1.13%
CCOCC1CN(C(=O)c2ccoc2C)Cc2cnn(C)c21 (configuration not stated)	-2.48%
CC(CC(F)(F)F)NCc1ccccc1-n1ccnc1 (configuration not stated)	3.15%
Cc1nc(NCC(O)CN2CCCCCC2)c2c(C)nn(C)c2n1 (configuration not stated)	-2.86%
Cc1nc(C)n(CC2CCCCN2CCCO)n1 (configuration not stated)	4.37%
CN1CCN(c2ccccc2NC(=O)NCC[S+](C)[O-])CC1 (configuration not stated)	-2.41%
CCNC(=O)CN1CCSC2(CCCCC2)C1	-2.64%
Cc1nn(CC(=O)N2CCN(c3ncccn3)CC2)c(C)c1Cl	0.215%
O=C(O)C1(n2ccc(-c3ccco3)n2)CCN(Cc2ccsc2)CC1	-129%
Cc1nc[nH]c1CN1CCCC(CNC(=O)c2ccc(N)nc2)C1 (configuration not stated)	1.56%
Cc1nc(C)c(CC(=O)N2C[C@H]3CC[C@@H](C2)N(CC2CC2)C3)s1	-1.59%
COCC(NC(=O)c1ccc[nH]1)c1cccc(C(F)(F)F)c1 (configuration not stated)	-2.54%
CSCC(=O)N1CCc2c(cnc(C)c2-c2noc(-c3ccco3)n2)C1	2.93%
CN1CCN(C2CCN(Cc3noc(-c4ccccc4)n3)CC2)C1=O	9.5%
NC(=O)CCn1ccc(NC(=O)c2ccc(OCC3CC3)cc2)n1	5.48%
COc1ccc(OC)c2c(C)cc(N(C)CCCO)nc12	7.17%

Compound	cytotoxicity at 10 µM
CSCC[C@H](N)C(=O)NCc1cc2n(n1)CCCN(C(=O)N(C)C)C2	9.8%
CCCNS(=O)(=O)Cc1ccc(Br)cc1	-4.81%
Cc1ccccc1N1CCCN(C(=O)CC2CN(C(C)C)CCO2)CC1 (configuration not stated)	-3.11%
Cc1cc(C)c2nc(CN3CCC(CN)CC3)cc(O)c2c1	2.55%
CNC(=O)CN1CCC2(CCCN(CC3CCOC3)C2)CC1 (configuration not stated)	-107%
Cc1nc(CN(C)C(=O)Nc2cnn(CC3CCCO3)c2)cs1 (configuration not stated)	5.53%
COc1ccc(Br)c(NC(=O)NCc2ncnn2C)c1	5.41%
Cc1cncc(C(=O)N2CC[C@@H]3[C@H]2CCC(=O)N3CCN(C)C)c1	-4.84%
CC(=O)c1ccc(N2CCCC(CO)(CCc3ccccc3)C2)nc1 (configuration not stated)	1.2%
CCOc1ccc(NC(=O)N(CCN(C)C)C(C)c2ccncc2)cc1 (configuration not stated)	5.42%
CN(C)C(=O)c1nc2c(n1C)CCN(Cc1ccccc1)C2	7.83%
O=C1N[C@@H]2CCN(C(=O)C3CC3)[C@@H]2C(=O)N1c1ccc(F)cc1	-1.8%
CNc1cncc(C2CCCN2Cc2ccn(C)n2)n1 (configuration not stated)	-6.88%
CN(Cc1ccncc1)C1CC2(CCN(c3ncccn3)CC2)C1	13.1%
Cc1nccn1C1CCCN(C(=O)c2cccc3c2OCO3)C1 (configuration not stated)	-14.1%
O=C(NCc1ccccc1F)C1=NOC2(CCNC2)C1 (configuration not stated)	3.23%
CC(=O)N1CCN(Cc2ccc(C(F)(F)F)c(F)c2)CC(O)C1 (configuration not stated)	-2.2%
CCc1ccc(C(C)NCc2nccn2Cc2ccccc2)o1 (configuration not stated)	-1.2%
C[C@@H]1CN(Cc2cc(C3CCCCC3)no2)CC[C@]1(C)O	-13.2%

Reference: ChEMBL document CHEMBL4513216, “Probing the Open Global Health Chemical Diversity Library for Multistage-Active Starting Points for Next-Generation Antimalarials” (ACS Infect Dis, 2020)
